From ChEMBL document CHEMBL2203189, “Synthesis and pharmacology of 1-alkyl-3-(1-naphthoyl)indoles: steric and electronic effects of 4- and 8-halogenated naphthoyl substituents” (Bioorg Med Chem, 2012)
The source made the active and inactive calls.

Legend:
[1] = species on record: Mus musculus; test: Induction of catalepsy in mouse by ring immobility test; assay type: functional
[2] = tested on: Mus musculus; test: Antinociceptive activity in iv dosed Harlan ICR mouse assessed as latency to heat-induced tail flicking at 20 mins; assay type: functional
In short: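 Male ICR mice, 18–25 g, n = 6 per dose. Multiple doses iv by tail vein in emulphor–ethanol–saline 1:1:18. Tail-flick latency at 20 min, 10 s cutoff, expressed as %MPE.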

[3] = tested on: Mus musculus; test: Hypothermic activity in iv dosed Harlan ICR mouse assessed as change in rectal temperature at 30 mins; assay type: functional; details: 0.5 h
[4] = tested on: Mus musculus; test: Locomotor activity in iv dosed Harlan ICR mouse from 5 to 15 mins by spontaneous locomotor activity test; assay type: functional
[5] = molecular target: Cannabinoid receptor 2 (Homo sapiens, UniProt P34972); test: Displacement of [3H]CP55940 from human CB2 receptor expressed in CHO cells after 1 hr by liquid scintillation spectrophotometry; assay type: cell-based
In short: (§1)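 Membranes (50 µg) from CHO cells stably expressing human CB2, cultured in DMEM/10% fetal calf serum. Incubated with 0.5 nM [3H]CP55,940 and test compound at 1 nM–10 µM with BSA (5 mg/mL), 1 h at 30 °C. Nonspecific binding defined with excess unlabelled CP55,940. GF/B filtration, then scintillation counting.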

[6] = molecular target: T1, Cannabinoid receptor 1 (Homo sapiens, UniProt P21554); test: Displacement of [3H]CP55940 from human CB1 receptor expressed in HEK293 cells after 1 hr by liquid scintillation spectrophotometry; assay type: cell-based
In short: as §1, with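 “HEK-293” for “CHO”, “CB1,” for “CB2,”, “FBS.” for “fetal calf serum.”, “µM in buffer” for “µM”, “Filtered through GF/B,” for “GF/B filtration,”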

[7] = species on record: Homo sapiens; test: Selectivity ratio of Ki for human CB1 receptor to Ki for human CB2 receptor
[8] = tested on: Mus musculus; test: Hypothermic activity in Harlan ICR mouse assessed as change in rectal temperature at 77 umol/kg, iv at 30 mins; assay type: functional
In short: (§2)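 Male ICR mice, n = 6 per dose. Single probe dose iv in emulphor–ethanol–saline 1:1:18. Rectal temperature taken with a thermistor probe at 25 mm depth before dosing and at 30 min. Result given as change from pre-injection value (°C).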

[9] = tested on: Mus musculus; test: Locomotor activity in Harlan ICR mouse assessed as inhibition of activity level at 77 umol/kg, iv from 5 to 15 mins by spontaneous locomotor activity test relative to vehicle treated control; assay type: functional
In short: (§3)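 Male ICR mice, n = 6 per dose, single probe dose iv in emulphor–ethanol–saline 1:1:18. Photocell beam interruptions recorded over 10 min, at 5–15 min after dosing. Result given as % inhibition relative to the vehicle group.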

[10] = tested on: Mus musculus; test: Antinociceptive activity in Harlan ICR mouse assessed as latency to heat-induced tail flicking at 77 umol/kg, iv at 20 mins relative to control; assay type: functional
[11] = tested on: Mus musculus; test: Induction of catalepsy in Harlan ICR mouse at 77 umol/kg, iv at 40 mins measured for 5 mins by ring immobility test; assay type: functional
In short: (§4)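 Male ICR mice given a single iv probe dose in emulphor–ethanol–saline 1:1:18. At 40 min placed on a 5.5 cm ring raised 16 cm and observed for 5 min by blinded raters. Up to 5 escapes allowed; mice escaping before 2.5 min excluded. Immobility index = time motionless / 300 s × 100.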

[12] = tested on: Mus musculus; test: Induction of catalepsy in iv dosed Harlan ICR mouse at 40 mins measured for 5 mins by ring immobility test; assay type: functional
[13] = tested on: Mus musculus; test: Antinociceptive activity in Harlan ICR mouse assessed as latency to heat-induced tail flicking at 86 umol/kg, iv at 20 mins relative to control; assay type: functional
[14] = tested on: Mus musculus; test: Hypothermic activity in Harlan ICR mouse assessed as change in rectal temperature at 86 umol/kg, iv at 30 mins; assay type: functional, organism-based; in short: as §2
[15] = tested on: Mus musculus; test: Locomotor activity in Harlan ICR mouse assessed as inhibition of activity level at 86 umol/kg, iv from 5 to 15 mins by spontaneous locomotor activity test relative to vehicle treated control; assay type: functional; in short: as §3
[16] = tested on: Mus musculus; test: Locomotor activity in Harlan ICR mouse assessed as inhibition of activity level at 6.2 umol/kg, iv from 5 to 15 mins by spontaneous locomotor activity test relative to vehicle treated control; assay type: functional, organism-based
In short: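 Spontaneous activity in male ICR mice (18–25 g) after one iv tail-vein probe dose in 1:1:18 emulphor–ethanol–saline. Photocell beam interruptions (16 beams per chamber) recorded over 10 min, 5–15 min after dosing. Reported as % inhibition relative to the vehicle group. n = 6 per dose.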

[17] = tested on: Mus musculus; test: Hypothermic activity in Harlan ICR mouse assessed as change in rectal temperature at 30 mg/kg, iv at 30 mins in the presence of rimonabant; assay type: functional, organism-based; parameters: dose 30 mg/kg
[18] = molecular target: T1, Cannabinoid receptor 1; test: Activation of human CB1 receptor expressed in HEK293 cells assessed as [35S]GTPgamma binding after 90 mins by liquid scintillation spectrophotometry relative to CP55940; assay type: functional, cell-based
In short: (§5)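 Membranes from HEK-293 cells stably expressing human CB1, pelleted at 50,000g and taken up in Tris-HCl pH 7.4 with MgCl2, EGTA and NaCl. 10 µg protein with BSA, 20 µM GDP, 0.1 nM [35S]GTPγS and graded test concentrations, 90 min at 30 °C. 2 µM CP55,940 run as internal standard; basal without agonist, nonspecific with 10 µM GTPγS. Filtration, then scintillation counting.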

[19] = tested on: Mus musculus; test: Antinociceptive activity in Harlan ICR mouse assessed as latency to heat-induced tail flicking at 30 mg/kg, iv at 20 mins in the presence of rimonabant; assay type: functional, organism-based; parameters: dose 30 mg/kg
[20] = tested on: Mus musculus; test: Locomotor activity in Harlan ICR mouse at 30 mg/kg, iv from 5 to 15 mins by spontaneous locomotor activity test in the presence of rimonabant; assay type: functional, organism-based; parameters: dose 30 mg/kg
[21] = tested on: Mus musculus; test: Induction of catalepsy in Harlan ICR mouse at 30 mg/kg, iv 40 mins measured for 5 mins by ring immobility test in the presence of rimonabant; assay type: functional, organism-based; parameters: dose 30 mg/kg
[22] = tested on: Mus musculus; test: Locomotor activity in Harlan ICR mouse assessed as inhibition of activity level at 83 umol/kg, iv from 5 to 15 mins by spontaneous locomotor activity test relative to vehicle treated control; assay type: functional; in short: as §3
[23] = tested on: Mus musculus; test: Hypothermic activity in Harlan ICR mouse assessed as change in rectal temperature at 83 umol/kg, iv at 30 mins; assay type: functional; in short: as §2
[24] = tested on: Mus musculus; test: Antinociceptive activity in Harlan ICR mouse assessed as latency to heat-induced tail flicking at 83 umol/kg, iv at 20 mins relative to control; assay type: functional
[25] = tested on: Mus musculus; test: Induction of catalepsy in Harlan ICR mouse at 83 umol/kg, iv at 40 mins measured for 5 mins by ring immobility test; assay type: functional; in short: as §4
[26] = tested on: Mus musculus; test: Hypothermic activity in Harlan ICR mouse assessed as change in rectal temperature at 74 umol/kg, iv at 30 mins; assay type: functional; in short: as §2
[27] = tested on: Mus musculus; test: Antinociceptive activity in Harlan ICR mouse assessed as latency to heat-induced tail flicking at 74 umol/kg, iv at 20 mins relative to control; assay type: functional
[28] = tested on: Mus musculus; test: Locomotor activity in Harlan ICR mouse assessed as inhibition of activity level at 74 umol/kg, iv from 5 to 15 mins by spontaneous locomotor activity test relative to vehicle treated control; assay type: functional; in short: as §3
[29] = molecular target: T1, Cannabinoid receptor 1; test: Activation of human CB1 receptor expressed in HEK293 cells assessed as [35S]GTPgamma binding after 90 mins by liquid scintillation spectrophotometry; assay type: functional, cell-based; in short: as §5
[30] = tested on: Mus musculus; test: Locomotor activity in Harlan ICR mouse assessed as inhibition of activity level at 66 umol/kg, iv from 5 to 15 mins by spontaneous locomotor activity test relative to vehicle treated control; assay type: functional; in short: as §3

T1 sequence (P21554 whole entry): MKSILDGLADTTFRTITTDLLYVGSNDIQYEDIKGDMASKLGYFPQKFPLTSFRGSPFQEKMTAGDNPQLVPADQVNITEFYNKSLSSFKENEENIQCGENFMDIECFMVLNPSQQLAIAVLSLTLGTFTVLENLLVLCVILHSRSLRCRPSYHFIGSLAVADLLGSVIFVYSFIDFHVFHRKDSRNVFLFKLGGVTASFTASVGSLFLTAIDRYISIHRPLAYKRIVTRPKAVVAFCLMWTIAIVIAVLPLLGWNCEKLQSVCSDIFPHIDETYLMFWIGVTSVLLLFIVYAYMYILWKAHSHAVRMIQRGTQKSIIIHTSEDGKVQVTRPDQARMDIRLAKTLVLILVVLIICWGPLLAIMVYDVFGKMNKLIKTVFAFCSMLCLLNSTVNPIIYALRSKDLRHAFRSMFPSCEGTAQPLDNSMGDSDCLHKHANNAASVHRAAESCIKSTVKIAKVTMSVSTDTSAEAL
Cannabinoid receptor 2, sequence (P34972 whole entry): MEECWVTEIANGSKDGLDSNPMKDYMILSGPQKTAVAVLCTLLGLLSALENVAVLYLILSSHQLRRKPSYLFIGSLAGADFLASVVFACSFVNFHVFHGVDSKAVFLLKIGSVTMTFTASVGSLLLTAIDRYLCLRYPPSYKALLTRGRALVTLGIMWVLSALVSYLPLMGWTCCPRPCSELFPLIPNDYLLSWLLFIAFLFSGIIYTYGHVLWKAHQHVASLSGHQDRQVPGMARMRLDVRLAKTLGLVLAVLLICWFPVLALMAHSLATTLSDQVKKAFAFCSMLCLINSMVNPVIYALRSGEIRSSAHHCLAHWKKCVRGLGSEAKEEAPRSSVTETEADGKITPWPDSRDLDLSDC

SMILES	ED50 [2] [µmol/kg]	ED50 [3] [µmol/kg]	ED50 [4] [µmol/kg]	Ki [5] [µM]	Ki [6] [µM]	Ratio Ki [7]	further results
CCCn1c(C)c(C(=O)c2cccc3ccccc23)c2ccccc21	84.7	99.1	18.7	–	–	–	ED50 [1]: 87.2 µmol/kg
CCCn1cc(C(=O)c2ccc(Cl)c3ccccc23)c2ccccc21	–	–	–	0.044	0.093	2	–
CCCn1cc(C(=O)c2ccc(Br)c3ccccc23)c2ccccc21	–	–	–	0.027	0.161	6	Activity [8]: -3.9%; inhibition in vivo at 77 µmol/kg [9]: 71%; Activity [10]: 75%; Activity [11]: 26%
CCCCCn1c(C)c(C(=O)c2ccc(F)c3ccccc23)c2ccccc21	0.48	0.54	0.38	0.0022	0.014	6	ED50 [12]: 0.99 µmol/kg
CCCCCn1c(C)c(C(=O)c2ccc(Cl)c3ccccc23)c2ccccc21	–	–	–	0.0023	0.0089	4	Activity [8]: -6.4%; inhibition in vivo at 77 µmol/kg [9]: 94%; Activity [10]: 100%; Activity [11]: 88%
CCCn1cc(C(=O)c2cccc3cccc(Cl)c23)c2ccccc21	–	–	–	0.134	0.642	4.8	Activity [13]: 72%; Activity [14]: inactive; inhibition in vivo at 86 µmol/kg [15]: 68%
CCCCCn1c(C)c(C(=O)c2cccc3cccc(I)c23)c2ccccc21	–	–	–	0.013	0.522	40	inhibition [16]: inactive
CCCCCn1c(C)c(C(=O)c2cccc3cccc(Cl)c23)c2ccccc21	–	–	–	0.019	0.116	6.1	Activity [8]: -5.5%; inhibition in vivo at 77 µmol/kg [9]: 84%; Activity [10]: 100%; Activity [11]: 86%
CCCn1c(C)c(C(=O)c2ccc(F)c3ccccc23)c2ccccc21	11.9	30.1	9.6	0.038	0.53	14	Activity [17]: inactive; Emax [18]: 59%; Activity [19]: inactive; Activity [20]: inactive; Activity [21]: inactive; ED50 [12]: 23.2 µmol/kg
CCCCCn1c(C)c(C(=O)c2ccc(Br)c3ccccc23)c2ccccc21	–	–	–	0.0028	0.014	5	–
CCCCCc1cc(O)c2c(c1)OC(C)(C)[C@@H]1CCC(C)=C[C@@H]21 [DRONABINOL]	–	–	3.2	–	–	–	–
CCCn1c(C)c(C(=O)c2ccc(Cl)c3ccccc23)c2ccccc21	–	–	–	0.022	0.187	9	inhibition in vivo at 83 µmol/kg [22]: 70%; Activity [23]: -5.4%; Activity [24]: 100%; Activity [25]: 70%
CCCn1c(C)c(C(=O)c2ccc(Br)c3ccccc23)c2ccccc21	–	–	–	0.031	0.373	12	Activity [26]: -5%; Activity [27]: 96%; inhibition in vivo at 74 µmol/kg [28]: 80%
CCCn1c(C)c(C(=O)c2cccc3cccc(Br)c23)c2ccccc21	–	–	–	0.278	> 10	> 36	Activity [26]: -2.3%; Activity [27]: 72%; inhibition in vivo at 74 µmol/kg [28]: 49%
CCCCCn1c(C)c(C(=O)c2ccc(I)c3ccccc23)c2ccccc21	2.5	2.6	1.1	0.0021	0.014	7	ED50 [12]: 2.5 µmol/kg
CCCn1c(C)c(C(=O)c2cccc3cccc(Cl)c23)c2ccccc21	–	–	–	0.174	> 10	> 57	inhibition in vivo at 83 µmol/kg [22]: 70%; Activity [23]: -2.3%; Activity [24]: 42%; Activity [25]: 15%
CCCCCn1cc(C(=O)c2ccc(F)c3ccccc23)c2ccccc21	0.14	< 0.08	< 0.08	0.0032	0.0072	2	ED50 [12]: 0.58 µmol/kg
CCCCCn1cc(C(=O)c2cccc3cccc(Br)c23)c2ccccc21	1.8	2.4	1.4	0.0054	0.021	4	ED50 [12]: 3.7 µmol/kg
Cc1c(C(=O)c2cccc3ccccc23)c2cccc3c2n1[C@H](CN1CCOCC1)CO3 [WIN-552122]	0.94	–	0.23	–	–	–	–
C=C1CC[C@@H]2[C@@H](C1)c1ccc(C(C)(C)CCCCCC)cc1OC2(C)C	–	–	–	–	–	–	Activity [29]: inactive
CCCCCn1cc(C(=O)c2ccc(I)c3ccccc23)c2ccccc21	0.45	0.19	0.3	0.0013	0.0025	2	ED50 [12]: 0.38 µmol/kg
CCCn1cc(C(=O)c2cccc3cccc(Br)c23)c2ccccc21	–	–	–	0.192	> 10	> 52	Activity [8]: -2%; inhibition in vivo at 77 µmol/kg [9]: 76%; Activity [10]: 9%; Activity [11]: 5%
CCCn1c(C)c(C(=O)c2cccc3cccc(I)c23)c2ccccc21	–	–	–	0.536	4.29	8	inhibition [30]: inactive
CCCCCn1cc(C(=O)c2cccc3ccccc23)c2ccccc21	0.09	1.7	0.44	–	–	3.2	ED50 [1]: 3 µmol/kg
CCCCCn1cc(C(=O)c2ccc(Br)c3ccccc23)c2ccccc21	–	–	–	0.0011	0.0012	1	–
CCCCCn1cc(C(=O)c2cccc3cccc(I)c23)c2ccccc21	1.3	6.4	1.8	0.0033	0.073	22	ED50 [12]: 3.6 µmol/kg
